In ChEMBL document CHEMBL3526018, “Metabolites of PPI-2458, a selective, irreversible inhibitor of methionine aminopeptidase-2: structure determination and in vivo activity” (Drug Metab Dispos, 2013):
Active and inactive are the calls of the source. The rule behind the calls is not given here.

Experiments:
Rattus norvegicus [1] = assay: Inhibition of MetAP2 level in Sprague-Dawley rat liver assessed as free enzyme level at 0.3 mg/kg, iv by ELISA; type: functional, organism-based; design: dose 0.3 mg/kg
Procedure, shortened: (§1)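 Male Sprague-Dawley rats (200-225 g, n=3 per group) were dosed once IV at 0.3 mg/kg or PO at 0.3 or 3.0 mg/kg, in 11% HPCD in water. Blood, liver, lung, thymus and pooled non-mesenteric lymph nodes were taken at ~24 h and lysed or homogenized with NP-40. Free MetAP2 was measured by ELISA and expressed as % of vehicle.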

Rattus norvegicus [2] = assay: Inhibition of MetAP2 level in Sprague-Dawley rat thymus assessed as free enzyme level at 0.3 mg/kg, po by ELISA; type: functional, organism-based; design: dose 0.3 mg/kg; procedure, shortened: as §1
[3] = biological target: Methionine aminopeptidase 2 (Homo sapiens) (UniProt P50579); assay: Inhibition of human MetAP2 activity after end of experiment; design: scale not given: the % may be the effect or the level left
Rattus norvegicus [4] = assay: Inhibition of MetAP2 level in Sprague-Dawley rat lung assessed as free enzyme level at 3 mg/kg, po by ELISA; type: functional, organism-based; design: dose 3 mg/kg; procedure, shortened: as §1
Rattus norvegicus [5] = assay: Inhibition of MetAP2 level in Sprague-Dawley rat liver assessed as free enzyme level at 3 mg/kg, po by ELISA; type: functional, organism-based; design: dose 3 mg/kg; procedure, shortened: as §1
Rattus norvegicus [6] = assay: Inhibition of MetAP2 level in Sprague-Dawley rat lymph nodes assessed as free enzyme level at 0.3 mg/kg, po by ELISA; type: functional, organism-based; design: dose 0.3 mg/kg; procedure, shortened: as §1
Rattus norvegicus [7] = assay: Inhibition of MetAP2 level in Sprague-Dawley rat thymus assessed as free enzyme level at 3 mg/kg, po by ELISA; type: functional, organism-based; design: dose 3 mg/kg; procedure, shortened: as §1
Rattus norvegicus [8] = assay: Inhibition of MetAP2 level in Sprague-Dawley rat thymus assessed as free enzyme level at 0.3 mg/kg, iv by ELISA; type: functional, organism-based; design: dose 0.3 mg/kg; procedure, shortened: as §1
Rattus norvegicus [9] = assay: Inhibition of MetAP2 level in Sprague-Dawley rat lung assessed as free enzyme level at 0.3 mg/kg, po by ELISA; type: functional, organism-based; design: dose 0.3 mg/kg; procedure, shortened: as §1
[10] = Retention time in mouse liver microsomes treated with at 5 mM PPI-2458 by LC/MS analysis; type: ADME; details: 5000 µM
Procedure, shortened: (§2)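 Liver microsomes (pooled male/female) in 100 mM KPO4 pH 7.4 with PPI-2458 (5 mM stock), pre-incubated 5 min at 37°C, then 10 mM NADPH added; 20 min at 37°C with shaking. Time-zero and no-NADPH controls. Quenched with CH3CN; supernatant dried and redissolved in water. Analysed by LC-MS, ESI+ full scan 300–800 amu, C18 column, 10→50% B gradient.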

Rattus norvegicus [11] = assay: Inhibition of MetAP2 level in Sprague-Dawley rat whole blood assessed as free enzyme level at 3 mg/kg, po by ELISA; type: functional, organism-based; design: dose 3 mg/kg; procedure, shortened: as §1
Rattus norvegicus [12] = assay: Inhibition of MetAP2 level in Sprague-Dawley rat lymph nodes assessed as free enzyme level at 3 mg/kg, po by ELISA; type: functional, organism-based; design: dose 3 mg/kg; procedure, shortened: as §1
Liver microsome [13] = assay: Retention time in dog liver microsomes treated with at 5 mM PPI-2458 by LC/MS analysis; type: ADME, Canis lupus familiaris; details: 5000 µM; procedure, shortened: as §2
Liver microsome [14] = assay: Retention time in rat liver microsomes treated with at 5 mM PPI-2458 by LC/MS analysis; type: ADME; details: 5000 µM; procedure, shortened: as §2
Rattus norvegicus [15] = assay: Inhibition of MetAP2 level in Sprague-Dawley rat lung assessed as free enzyme level at 0.3 mg/kg, iv by ELISA; type: functional, organism-based; design: dose 0.3 mg/kg; procedure, shortened: as §1
Liver microsome [16] = assay: Retention time in human liver microsomes treated with at 5 mM PPI-2458 by LC/MS analysis; type: ADME; details: 5000 µM; procedure, shortened: as §2
Rattus norvegicus [17] = assay: Inhibition of MetAP2 level in Sprague-Dawley rat liver assessed as free enzyme level at 0.3 mg/kg, po by ELISA; type: functional, organism-based; design: dose 0.3 mg/kg; procedure, shortened: as §1
Rattus norvegicus [18] = assay: Inhibition of MetAP2 level in Sprague-Dawley rat whole blood assessed as free enzyme level at 0.3 mg/kg, po by ELISA; type: functional, organism-based; design: dose 0.3 mg/kg; procedure, shortened: as §1
Rattus norvegicus [19] = assay: Inhibition of MetAP2 level in Sprague-Dawley rat lymph nodes assessed as free enzyme level at 0.3 mg/kg, iv by ELISA; type: functional, organism-based; design: dose 0.3 mg/kg; procedure, shortened: as §1
Rattus norvegicus [20] = assay: Inhibition of MetAP2 level in Sprague-Dawley rat whole blood assessed as free enzyme level at 0.3 mg/kg, iv by ELISA; type: functional, organism-based; design: dose 0.3 mg/kg; procedure, shortened: as §1
[21] = biological target: Methionine aminopeptidase 2 (Homo sapiens) (UniProt P50579); assay: Inhibition of human MetAP2 assessed as remaining enzyme activity after 8 hrs; design: concentration or dose not given beside the values
Procedure, shortened: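 The hMetAP2 assay follows the fraction of active enzyme remaining during an 8 h incubation with inhibitor, relative to an enzyme-only control.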

[22] = Retention time in monkey liver microsomes treated with at 5 mM PPI-2458 by LC/MS analysis; type: ADME, Macaca mulatta; details: rhesus monkey, 5000 µM; procedure, shortened: as §2

Sequence of Methionine aminopeptidase 2 (Homo sapiens) (P50579 2-478 limits assumed): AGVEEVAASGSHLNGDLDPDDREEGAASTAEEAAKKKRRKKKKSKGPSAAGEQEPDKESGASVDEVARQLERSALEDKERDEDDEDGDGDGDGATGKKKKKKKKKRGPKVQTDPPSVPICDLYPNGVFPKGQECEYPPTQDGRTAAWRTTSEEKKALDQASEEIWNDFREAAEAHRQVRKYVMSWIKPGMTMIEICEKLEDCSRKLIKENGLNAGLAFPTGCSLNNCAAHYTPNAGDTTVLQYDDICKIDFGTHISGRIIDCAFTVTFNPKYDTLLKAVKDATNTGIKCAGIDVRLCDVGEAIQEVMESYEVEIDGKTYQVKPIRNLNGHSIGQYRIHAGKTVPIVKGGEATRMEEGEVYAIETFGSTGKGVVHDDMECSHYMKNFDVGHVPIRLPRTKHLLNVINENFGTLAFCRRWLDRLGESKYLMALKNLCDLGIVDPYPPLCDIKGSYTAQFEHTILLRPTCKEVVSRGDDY

Retention_time [10] [min]	Retention_time (Liver microsome [13]) [min]	Retention_time (Liver microsome [14]) [min]	Retention_time (Liver microsome [16]) [min]	Activity [21] [%]	SMILES	inhibition (Rattus norvegicus [1])	inhibition (Rattus norvegicus [2])	inhibition (Rattus norvegicus [4])	inhibition (Rattus norvegicus [5])	inhibition (Rattus norvegicus [6])	inhibition (Rattus norvegicus [7])	inhibition (Rattus norvegicus [8])	inhibition (Rattus norvegicus [9])	inhibition (Rattus norvegicus [11])	inhibition (Rattus norvegicus [12])	inhibition (Rattus norvegicus [15])	inhibition (Rattus norvegicus [17])	inhibition (Rattus norvegicus [18])	inhibition (Rattus norvegicus [19])	inhibition (Rattus norvegicus [20])	other results
20.8	20.8	20.8	20.8	10	CO[C@@H]1[C@H](OC(=O)N[C@@H](C(N)=O)C(C)C)CC[C@]2(CO2)[C@H]1[C@@]1(C)O[C@@H]1C[C@H]1OC1(C)C	Active	inactive	Active	Active	inactive	Active	Active	inactive	Active	Active	Active	inactive	inactive	Active	Active	Activity [3]: 90%; Retention_time [22]: 20.8 min
17.6	17.6	17.6	17.6	9	CO[C@@H]1[C@H](OC(=O)N[C@@H](C(N)=O)C(C)C)CC[C@]2(CO2)[C@H]1[C@@]1(C)O[C@@H]1C/C=C(\C)CO	Active	inactive	Active	Active	inactive	Active	Active	inactive	Active	Active	Active	inactive	inactive	Active	Active	Activity [3]: 90%; Retention_time [22]: 17.6 min
–	–	–	–	6	CO[C@@H]1[C@H](OC(=O)N[C@@H](C(N)=O)C(C)(C)O)CC[C@]2(CO2)[C@H]1[C@@]1(C)O[C@@H]1C[C@H]1OC1(C)C	–	–	–	–	–	–	–	–	–	–	–	–	–	–	–	–
20.1	20.1	20.1	20.1	58	CO[C@@H]1[C@H](OC(=O)N[C@@H](C(N)=O)C(C)C)CC[C@]2(CO2)[C@H]1[C@@]1(C)O[C@@H]1C[C@@H]1OC1(C)C	Active	inactive	Active	Active	inactive	Active	Active	inactive	Active	Active	Active	inactive	inactive	Active	Active	Activity [3]: 40%; Retention_time [22]: 20.1 min
–	–	–	–	39	CO[C@@H]1[C@H](OC(=O)N[C@@H](C(N)=O)C(C)(C)O)CC[C@]2(CO2)[C@H]1[C@@]1(C)O[C@@H]1C[C@@H]1OC1(C)C	–	–	–	–	–	–	–	–	–	–	–	–	–	–	–	–
–	–	–	–	90	CO[C@@H]1[C@H](OC(=O)N[C@@H](C(N)=O)C(C)C)CC[C@]2(CO2)[C@H]1[C@@]1(C)O[C@@H]1CCC(C)(C)O	–	–	–	–	–	–	–	–	–	–	–	–	–	–	–	–
26.7	26.7	26.7	26.7	1	CO[C@@H]1[C@H](OC(=O)N[C@@H](C(N)=O)C(C)(C)O)CC[C@]2(CO2)[C@H]1[C@@]1(C)O[C@@H]1CC=C(C)C	Active	Active	Active	Active	Active	Active	Active	Active	Active	Active	Active	Active	Active	Active	Active	Retention_time [22]: 26.7 min
